Molecules are shown by their SMILES. Converted amounts (≈) assume the structure as drawn.

What is called MIC is the smallest concentration in the dilution series that meets the test's criterion for growth inhibition.

The nature of data set [1]: Association constant was evaluated towards synthetic peptidoglycan analogue Ac2-Lys-D-Ala-D-Ala. In kind it is ADME. In short, it runs like this: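 Differential UV spectroscopy in tandem cells, 2 cm total path. Antibiotic at 50 μg/mL in 20 mM sodium citrate buffer pH 5.1, with 10% methanol for poorly water-soluble compounds. Ac2-Lys-D-Ala-D-Ala peptide added stepwise. Absorbance change followed at the wavelength of maximal change, and the association constant K_A derived from it.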

Data set [2] concerns Streptococcus pyogenes. Put plainly: The antibacterial activity was evaluated as minimal inhibitory concentration (MIC) against Streptococcus pyogenes C203. In kind it is functional. In short, it runs like this:
(§1)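 Twofold agar dilution of compound in 10 mL brain heart infusion agar. Organisms grown 24 h, diluted 1/100, inoculum applied by multipoint replicator. Plates incubated at 35 °C (24 h per table footnote; 25 h per methods). MIC read as lowest inhibiting concentration, μg/mL. Ristocetin run as standard.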

The subject of data set [3] is Staphylococcus aureus. Put plainly: The antibacterial activity was evaluated as minimal inhibitory concentration (MIC) against Staphylococcus aureus Smith. In kind it is functional. In short, it runs like this:
as §1

In data set [4] the test system is Staphylococcus epidermidis. Put plainly: The antibacterial activity was evaluated as minimal inhibitory concentration (MIC) against Staphylococcus epidermis 3519. In kind it is functional. In short, it runs like this:
as §1

For data set [5], the system named is Enterococcus faecalis. Put plainly: The antibacterial activity was evaluated as minimal inhibitory concentration (MIC) against Streptococcus faecalis 10541. In kind it is functional. In short, it runs like this: as §1

As for `COC(=O)[C@H]1NC(=O)[C@H]2NC(=O)[C@H](NC(=O)[C@@H]3NC(=O)[C@H]4NC(=O)[C@H](NC(=O)[C@H](N)c5ccc(O)c(c5)Oc5cc4cc(O)c5C)[C@H](O)c4ccc(cc4)Oc4cc3cc(c4O[C@H]3O[C@H](CO[C@H]4O[C@H](C)[C@@H](O)[C@@H](O)[C@@H]4O)[C@H](O)[C@H](O)[C@H]3O[C@H]3O[C@@H](CO)[C@@H](O)[C@@H](O)[C@H]3O[C@H]3OC[C@@H](O)[C@@H](O)[C@H]3O)Oc3ccc(cc3)[C@H]2O[C@@H]2C[C@@H](N)[C@@H](O)[C@@H](C)O2)c2ccc(O)c(c2)-c2c(O[C@@H]3O[C@H](CO)[C@@H](O)[C@@H](O)[C@@H]3O)cc(O)cc21`, in data set [1], the “K A” value is 600000 M⁻¹. Moreover, the MIC was 1.56 µg/mL (≈ 0.754 µM) in data set [2], 12.5 µg/mL (≈ 6.04 µM) in data set [3], 25 µg/mL (≈ 12.1 µM) in data set [4] and 6.2 µg/mL (≈ 3 µM) in data set [5].

In the case of `COC(=O)[C@H]1NC(=O)C2NC(=O)[C@H](NC(=O)[C@@H]3NC(=O)[C@H]4NC(=O)[C@H](NC(=O)[C@@H](NC(C)=O)c5ccc(O)c(c5)Oc5cc4cc(O)c5C)[C@H](O)c4ccc(cc4)Oc4cc3cc(c4O)Oc3ccc(cc3)C2O)c2ccc(O)c(c2)-c2c(O)cc(O)cc21` (stereo not given in full), the “K A” value in data set [1] is 140000 M⁻¹. The MIC in data set [2] was found to be 3.1 µg/mL (≈ 2.55 µM); in data set [3] it was 6.2 µg/mL (≈ 5.1 µM); in data set [4], 6.2 µg/mL (≈ 5.1 µM); in data set [5] it was 6.2 µg/mL (≈ 5.1 µM).

For `COC(=O)[C@H]1NC(=O)C2NC(=O)[C@H](NC(=O)[C@@H]3NC(=O)[C@H]4NC(=O)[C@H](NC(=O)[C@@H](N)c5ccc(O)c(c5)Oc5cc4cc(O)c5C)[C@H](O)c4ccc(cc4)Oc4cc3cc(c4O)Oc3ccc(cc3)C2O)c2ccc(O)c(c2)-c2c(O)cc(O)cc21` (stereo not given in full), the “K A” value in data set [1] came to 670000 M⁻¹. The MIC in data set [2], in data set [3], in data set [4] and in data set [5] was 3.1 µg/mL (≈ 2.64 µM) throughout.

On to `COC(=O)[C@H]1NC(=O)C2NC(=O)[C@H](NC(=O)[C@@H]3NC(=O)[C@H]4NC(=O)[C@H](NC(=O)[C@H](N)c5ccc(O)c(c5)Oc5cc4cc(O)c5C)[C@H](O)c4ccc(cc4)Oc4cc3cc(c4O)Oc3ccc(cc3)C2O)c2ccc(O)c(c2)-c2c(O)cc(O)cc21` (stereo not given in full), for which the “K A” value in data set [1] turned out to be 20000 M⁻¹. Further, the MIC in data set [2] amounted to 25 µg/mL (≈ 21.3 µM); in data set [3], 25 µg/mL (≈ 21.3 µM); in data set [4], 50 µg/mL (≈ 42.6 µM); in data set [5], 50 µg/mL (≈ 42.6 µM).

For the compound `COC(=O)[C@H]1NC(=O)C2NC(=O)[C@H](NC(=O)[C@@H]3NC(=O)[C@H]4NC(=O)[C@H](NC(=O)[C@H](O)c5ccc(O)c(c5)Oc5cc4cc(O)c5C)[C@H](O)c4ccc(cc4)Oc4cc3cc(c4O)Oc3ccc(cc3)C2O)c2ccc(O)c(c2)-c2c(O)cc(O)cc21` (stereo not given in full), the “K A” value in data set [1] came to 150000 M⁻¹. The MIC is 6.2 µg/mL (≈ 5.28 µM) in data set [2], 12.5 µg/mL (≈ 10.6 µM) in data set [3], 12.5 µg/mL (≈ 10.6 µM) in data set [4] and 6.2 µg/mL (≈ 5.28 µM) in data set [5].

In the case of `COC(=O)[C@H]1NC(=O)C2NC(=O)[C@H](NC(=O)[C@@H]3NC(=O)[C@H]4NC(=O)[C@H](NC(=O)C(=O)c5ccc(O)c(c5)Oc5cc4cc(O)c5C)[C@H](O)c4ccc(cc4)Oc4cc3cc(c4O)Oc3ccc(cc3)C2O)c2ccc(O)c(c2)-c2c(O)cc(O)cc21` (stereo not given in full), the “K A” value in data set [1] was 560000 M⁻¹. The MIC turned out to be 3.1 µg/mL (≈ 2.64 µM) in data set [2], 6.2 µg/mL (≈ 5.29 µM) in data set [3], 12.5 µg/mL (≈ 10.7 µM) in data set [4] and 12.5 µg/mL (≈ 10.7 µM) in data set [5].

With `COC(=O)[C@H]1NC(=O)C2NC(=O)[C@H](NC(=O)[C@@H]3NC(=O)[C@H]4NC(=O)[C@H](NC(=O)/C(=N/O)c5ccc(O)c(c5)Oc5cc4cc(O)c5C)[C@H](O)c4ccc(cc4)Oc4cc3cc(c4O)Oc3ccc(cc3)C2O)c2ccc(O)c(c2)-c2c(O)cc(O)cc21` (stereo not given in full), the “K A” value in data set [1] is 960000 M⁻¹. The MIC was 1.56 µg/mL (≈ 1.31 µM) in data set [2], 3.1 µg/mL (≈ 2.61 µM) in data set [3], 3.1 µg/mL (≈ 2.61 µM) in data set [4] and 3.1 µg/mL (≈ 2.61 µM) in data set [5].

The values above are taken from ChEMBL document CHEMBL1123055, “Preparation of biologically active ristocetin derivatives: replacements of the 1'-amino group” (J Med Chem, 1985).
